Assay results published in ChEMBL document CHEMBL4819032, “Structure-based design of highly selective 2,4,5-trisubstituted pyrimidine CDK9 inhibitors as anti-cancer agents” (Eur J Med Chem, 2021).
pKi: −log10 of the molar value. Calls of active or inactive are those of the source. No cut-off for these calls is given here.

Columns and labels:
[1] = molecular target: Cyclin-dependent kinase 7/ cyclin H (Homo sapiens, UniProt P50613); experiment: Inhibition of recombinant human full length CDK7/Cyclin H using peptide as substrate incubated for 40 mins in presence of [gamma-33P]-ATP by scintillation counting method; type: protein-complex assay
In short: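 Radiometric kinase assay with ATP at each kinase's Km(app). IC50 values come from 10-point dose-response curves, and apparent Ki is calculated from IC50 and the kinase's Km(ATP).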

Homo sapiens = species on record: Homo sapiens; experiment: Selectivity index, ratio of Ki for inhibition of recombinant human full length CDK9/Cyclin T1 to Ki for inhibition of recombinant human full length CDK7/Cyclin H
[2] = system: Aurora kinase A (Homo sapiens), O14965 [UNDEFINED MUTATION]; experiment: Inhibition of recombinant human full length Aurora-A I31F mutant using LRRASLG as substrate incubated for 40 mins by scintillation counting method
In short: (§1)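 The 60-kinase diversity panel was run as a radiometric assay with ATP at each kinase's Km(app). Compound was tested at one fixed concentration across all kinases.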

[3] = molecular target: T1, Serine/threonine-protein kinase Nek2 (Homo sapiens) (UniProt P51955); experiment: Inhibition of recombinant human full length NEK2 using myelin basic protein as substrate incubated for 40 mins by scintillation counting method; in short: as §1
T1 sequence (whole entry): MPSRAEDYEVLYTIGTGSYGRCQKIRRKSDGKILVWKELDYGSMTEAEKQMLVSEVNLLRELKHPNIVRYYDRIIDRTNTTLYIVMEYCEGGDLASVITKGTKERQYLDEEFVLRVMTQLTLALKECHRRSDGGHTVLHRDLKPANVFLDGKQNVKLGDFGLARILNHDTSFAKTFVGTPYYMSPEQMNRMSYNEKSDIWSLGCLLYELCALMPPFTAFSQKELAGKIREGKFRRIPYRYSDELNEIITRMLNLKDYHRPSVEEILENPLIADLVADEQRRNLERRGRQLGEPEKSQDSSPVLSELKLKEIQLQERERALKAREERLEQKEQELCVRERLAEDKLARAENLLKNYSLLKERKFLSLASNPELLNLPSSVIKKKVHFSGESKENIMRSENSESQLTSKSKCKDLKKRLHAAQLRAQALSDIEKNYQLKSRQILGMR

[4] = molecular target: Tyrosine-protein kinase Fyn (Homo sapiens) (UniProt P06241); experiment: Inhibition of recombinant human full length FYN using KVEKIGEGTYGVVYK as substrate incubated for 40 mins by scintillation counting method; in short: as §1
A549 = experiment: Growth inhibition of human A549 cells after 48 hrs by MTT assay; type: functional
MIA PaCa-2 = experiment: Growth inhibition of human MIA PaCa-2 cells after 48 hrs by MTT assay; type: functional
A2780 [5] = experiment: Induction of apoptosis in human A2780 cells assessed as viable cells at 0.5 uM after 24 hrs by Annexin V-FITC/PI staining based flow cytometric analysis (reference value: 92%); type: functional; conditions: read-out: Activity
In short: (§2)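 A2780 cells cultured 24 h in medium alone or with varying inhibitor concentrations, then stained with FITC-annexin V/PI per kit protocol and analysed by flow cytometry. Run in triplicate and repeated at least twice; significance by one-way ANOVA, p < 0.01.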

A2780 [6] = experiment: Induction of apoptosis in human A2780 cells assessed as viable cells at 2 uM after 24 hrs by Annexin V-FITC/PI staining based flow cytometric analysis (reference value: 92%); type: functional; conditions: read-out: Activity; in short: as §2
A2780 [7] = experiment: Induction of apoptosis in human A2780 cells assessed as early apoptotic cells at 2 uM after 24 hrs by Annexin V-FITC/PI staining based flow cytometric analysis (reference value: 1.6%); type: functional; in short: as §2
A2780 [8] = experiment: Induction of apoptosis in human A2780 cells assessed as viable cells at 5 uM after 24 hrs by Annexin V-FITC/PI staining based flow cytometric analysis (reference value: 92%); type: functional; conditions: read-out: Activity; in short: as §2
A2780 [9] = experiment: Induction of apoptosis in human A2780 cells assessed as early apoptotic cells at 5 uM after 24 hrs by Annexin V-FITC/PI staining based flow cytometric analysis (reference value: 1.6%); type: functional; in short: as §2
A2780 [10] = experiment: Induction of cell cycle arrest in human A2780 cells assessed as accumulation at pre-G1 phase at 0.5 uM after 24 hrs by propidium iodide staining based flow cytometric analysis (reference value: 1.2%); type: functional
A2780 [11] = experiment: Induction of cell cycle arrest in human A2780 cells assessed as accumulation at G1/G0 phase at 0.5 uM after 24 hrs by propidium iodide staining based flow cytometric analysis (reference value: 56.7%); type: functional
In short: (§3)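 4 × 10⁵ A2780 cells cultured 24 h in medium alone or with varying inhibitor concentrations, harvested into hypotonic fluorochrome solution (0.1% sodium citrate, 0.1% Triton X-100, propidium iodide, 100 ug/ml RNase A), and DNA content analysed by flow cytometry. Representative of three independent experiments.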

A2780 [12] = experiment: Induction of cell cycle arrest in human A2780 cells assessed as accumulation at G1/G0 phase at 1 uM after 24 hrs by propidium iodide staining based flow cytometric analysis (reference value: 56.7%); type: functional; in short: as §3
A2780 [13] = experiment: Induction of cell cycle arrest in human A2780 cells assessed as accumulation at S phase at 1 uM after 24 hrs by propidium iodide staining based flow cytometric analysis (reference value: 20%); type: functional; in short: as §3
A2780 [14] = experiment: Induction of cell cycle arrest in human A2780 cells assessed as accumulation at S phase at 2 uM after 24 hrs by propidium iodide staining based flow cytometric analysis (reference value: 20%); type: functional; in short: as §3
A2780 [15] = experiment: Induction of cell cycle arrest in human A2780 cells assessed as accumulation at G1/G0 phase at 5 uM after 24 hrs by propidium iodide staining based flow cytometric analysis (reference value: 56.7%); type: functional; in short: as §3
A2780 [16] = experiment: Induction of cell cycle arrest in human A2780 cells assessed as accumulation at pre-G1 phase after 24 hrs by propidium iodide staining based flow cytometric analysis; type: functional; conditions: dose 0.5-5 µM; in short: as §3
[17] = molecular target: Cyclin-dependent kinase 9 (Homo sapiens) (UniProt P50750); experiment: Inhibition of CDK9 in human A2780 cells assessed as reduction in RNAP2 phosphorylation at ser2 residues after 24 hrs by Western blot analysis; type: cell-based; conditions: dose 0.5-5 µM
A2780 [18] = experiment: Induction of apoptosis in human A2780 cells assessed as reduction in Mcl-1 protein expression at 5 uM after 6 to 12 hrs by Western blot analysis; type: functional, cell-based; conditions: time 6-12 hrs
In short: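 A2780 cells treated for 6 or 12 h, then lysates analysed by Western blotting.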

A2780 [19] = experiment: Induction of apoptosis in human A2780 cells assessed as reduction in Mcl-1 protein expression after 24 hrs by Western blot analysis; type: functional, cell-based; conditions: dose 0.5-5 µM
In short: (§4)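 A2780 cells treated for 24 h over a concentration series, then lysates analysed by Western blotting.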

A2780 [20] = experiment: Induction of apoptosis in human A2780 cells assessed as reduction in XIAP protein expression after 24 hrs by Western blot analysis; type: functional, cell-based; conditions: dose 0.5-5 µM; in short: as §4
A2780 [21] = experiment: Induction of apoptosis in human A2780 cells assessed as increase in cleaved PARP protein expression at 0.5 to 5 uM after 24 hrs by Western blot analysis; type: functional, cell-based; conditions: dose 0.5-5 µM; in short: as §4
HCT-116 [22] = experiment: Induction of apoptosis in human HCT-116 cells assessed as reduction in Mcl-1 protein expression after 24 hrs by Western blot analysis; type: functional, cell-based; conditions: dose 0.5-5 µM
HCT-116 [23] = experiment: Induction of apoptosis in human HCT-116 cells assessed as reduction in XIAP protein expression after 24 hrs by Western blot analysis; type: functional, cell-based; conditions: dose 0.5-5 µM

Sequence of Cyclin-dependent kinase 9 (Homo sapiens) (P50750 whole entry): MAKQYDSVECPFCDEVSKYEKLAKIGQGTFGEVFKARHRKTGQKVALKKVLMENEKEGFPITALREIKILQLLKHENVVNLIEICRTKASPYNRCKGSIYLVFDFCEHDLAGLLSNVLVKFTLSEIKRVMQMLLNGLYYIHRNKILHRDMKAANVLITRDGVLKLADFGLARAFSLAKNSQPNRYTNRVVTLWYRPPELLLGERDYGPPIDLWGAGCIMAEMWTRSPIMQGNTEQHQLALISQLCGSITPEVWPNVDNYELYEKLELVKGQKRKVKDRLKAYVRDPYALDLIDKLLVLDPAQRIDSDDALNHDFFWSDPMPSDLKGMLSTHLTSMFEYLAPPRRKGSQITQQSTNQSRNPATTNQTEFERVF
Sequence of Cyclin-dependent kinase 7/ cyclin H (P51946 whole entry): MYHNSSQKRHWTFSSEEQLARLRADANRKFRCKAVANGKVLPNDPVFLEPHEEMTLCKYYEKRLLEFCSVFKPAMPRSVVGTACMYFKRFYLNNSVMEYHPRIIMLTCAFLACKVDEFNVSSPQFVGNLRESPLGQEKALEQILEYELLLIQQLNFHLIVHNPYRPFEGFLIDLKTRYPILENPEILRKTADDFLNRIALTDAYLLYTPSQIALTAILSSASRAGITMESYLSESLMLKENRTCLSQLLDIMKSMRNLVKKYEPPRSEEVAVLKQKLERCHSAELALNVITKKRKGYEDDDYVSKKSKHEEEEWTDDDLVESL
Sequence of Cyclin-dependent kinase 7/ cyclin H (P50613 whole entry): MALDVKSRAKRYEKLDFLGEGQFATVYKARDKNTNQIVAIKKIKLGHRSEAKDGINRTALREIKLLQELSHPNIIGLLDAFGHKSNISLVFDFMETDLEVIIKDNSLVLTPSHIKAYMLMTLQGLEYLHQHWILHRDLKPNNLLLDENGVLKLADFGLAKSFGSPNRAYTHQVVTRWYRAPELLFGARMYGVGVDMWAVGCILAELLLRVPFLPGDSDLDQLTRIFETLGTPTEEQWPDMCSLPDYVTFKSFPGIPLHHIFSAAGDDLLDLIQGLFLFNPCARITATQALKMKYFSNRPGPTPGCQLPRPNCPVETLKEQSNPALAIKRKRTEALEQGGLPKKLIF
Sequence of Tyrosine-protein kinase Fyn (Homo sapiens) (P06241 2-537 limits assumed): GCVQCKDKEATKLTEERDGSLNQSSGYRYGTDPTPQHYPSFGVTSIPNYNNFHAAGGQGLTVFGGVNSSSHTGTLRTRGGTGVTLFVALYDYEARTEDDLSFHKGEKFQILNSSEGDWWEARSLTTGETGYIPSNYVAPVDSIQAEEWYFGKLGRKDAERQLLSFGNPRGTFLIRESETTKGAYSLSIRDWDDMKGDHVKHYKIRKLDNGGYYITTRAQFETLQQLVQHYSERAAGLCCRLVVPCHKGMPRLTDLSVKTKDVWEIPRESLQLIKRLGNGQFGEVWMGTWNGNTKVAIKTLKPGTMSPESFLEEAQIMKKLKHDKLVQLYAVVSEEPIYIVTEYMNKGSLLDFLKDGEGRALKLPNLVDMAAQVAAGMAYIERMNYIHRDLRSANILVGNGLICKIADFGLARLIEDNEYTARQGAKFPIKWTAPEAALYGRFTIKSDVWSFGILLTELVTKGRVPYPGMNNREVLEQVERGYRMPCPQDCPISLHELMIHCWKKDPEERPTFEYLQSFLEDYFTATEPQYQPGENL
Sequence of Aurora kinase A (Homo sapiens), O14965 [UNDEFINED MUTATION] (O14965 whole entry, looked up, stated change not applied): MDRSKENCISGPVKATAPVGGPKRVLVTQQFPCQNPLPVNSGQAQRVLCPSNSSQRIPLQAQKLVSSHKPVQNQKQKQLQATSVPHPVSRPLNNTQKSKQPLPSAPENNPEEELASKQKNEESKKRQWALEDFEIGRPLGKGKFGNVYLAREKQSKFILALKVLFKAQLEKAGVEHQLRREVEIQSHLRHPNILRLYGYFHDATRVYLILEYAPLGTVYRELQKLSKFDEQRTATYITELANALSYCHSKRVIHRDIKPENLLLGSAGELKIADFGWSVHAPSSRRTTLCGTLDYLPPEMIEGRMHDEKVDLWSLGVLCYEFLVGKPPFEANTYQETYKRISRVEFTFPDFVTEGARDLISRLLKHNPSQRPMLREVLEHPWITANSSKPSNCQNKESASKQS

- pKi [1]: 6.26
- Ratio Ki (Homo sapiens): > 50
- inhibition [2]: Active
- inhibition [3]: Active
- inhibition [4]: Active
- GI50 (A549): 1.54 µM
- GI50 (MIA PaCa-2): 1.07 µM
- inhibition [17]: Dose-Dependent Effect
SMILES: CNc1nc(C)c(-c2nc(Nc3cccc(N4CCN5CCC4CC5)c3)ncc2C)s1
- viability at 0.5 µM (A2780 [5]): 88.3%
- viability at 2 µM (A2780 [6]): 67.9%
- Activity (A2780 [7]): 14.4%
- viability at 5 µM (A2780 [8]): 22.6%
- Activity (A2780 [9]): 24.65%
- Activity (A2780 [10]): 2%
- Activity (A2780 [11]): 59.8%
- Activity (A2780 [12]): 50.5%
- Activity (A2780 [13]): 7.6%
- Activity (A2780 [14]): 8.3%
- Activity (A2780 [15]): 31.5%
- Activity (A2780 [16]): Dose-Dependent Effect
- Activity (A2780 [18]): Active
- Activity (A2780 [19]): Dose-Dependent Effect
- Activity (A2780 [20]): Dose-Dependent Effect
- Activity (A2780 [21]): Active
- Activity (HCT-116 [22]): Dose-Dependent Effect
- Activity (HCT-116 [23]): Dose-Dependent Effect
